This passage reports inhibition results from ChEMBL document CHEMBL2424622, “Development of amino-pyrimidine inhibitors of c-Jun N-terminal kinase (JNK): kinase profiling guided optimization of a 1,2,3-benzotriazole lead” (Bioorg Med Chem Lett, 2013).

In experiment [1] the target is Serine/threonine-protein kinase 33 (Homo sapiens) (UniProt Q9BYT3). In words: Competitive binding affinity to STK33 (unknown origin) at 10 uM in presence of ATP relative to control.
The target of experiment [2] is Serine/threonine-protein kinase PLK3 (Homo sapiens) (UniProt Q9H4B4). In words: Competitive binding affinity to PLK3 (unknown origin) at 10 uM in presence of ATP relative to control.
Sequence of Serine/threonine-protein kinase PLK3 (Homo sapiens) (Q9H4B4 whole entry, looked up, the tested form may be a part): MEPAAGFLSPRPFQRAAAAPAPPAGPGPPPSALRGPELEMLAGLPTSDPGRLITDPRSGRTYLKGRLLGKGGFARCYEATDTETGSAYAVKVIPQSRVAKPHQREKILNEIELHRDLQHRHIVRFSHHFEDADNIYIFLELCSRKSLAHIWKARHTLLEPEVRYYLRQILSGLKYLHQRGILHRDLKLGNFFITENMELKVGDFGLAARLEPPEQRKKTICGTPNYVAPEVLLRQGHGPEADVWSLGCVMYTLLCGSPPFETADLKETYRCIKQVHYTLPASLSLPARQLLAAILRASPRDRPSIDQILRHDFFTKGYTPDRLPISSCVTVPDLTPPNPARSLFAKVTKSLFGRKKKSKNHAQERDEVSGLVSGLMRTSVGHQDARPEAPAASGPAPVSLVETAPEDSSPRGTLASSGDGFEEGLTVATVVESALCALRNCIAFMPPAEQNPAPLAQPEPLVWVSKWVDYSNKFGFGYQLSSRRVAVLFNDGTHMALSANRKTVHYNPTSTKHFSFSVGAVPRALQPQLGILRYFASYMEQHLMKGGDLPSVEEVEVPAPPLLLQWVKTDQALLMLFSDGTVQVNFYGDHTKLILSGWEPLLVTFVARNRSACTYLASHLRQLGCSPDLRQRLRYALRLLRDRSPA
In experiment [3] the target is Ribosomal protein S6 kinase alpha-6 (Homo sapiens) (UniProt Q9UK32). In words: Competitive binding affinity to RPS6KA6 kinase domain 1 (unknown origin) at 10 uM in presence of ATP relative to control.
Sequence of Ribosomal protein S6 kinase alpha-6 (Homo sapiens) (Q9UK32 whole entry, the tested form may be a part): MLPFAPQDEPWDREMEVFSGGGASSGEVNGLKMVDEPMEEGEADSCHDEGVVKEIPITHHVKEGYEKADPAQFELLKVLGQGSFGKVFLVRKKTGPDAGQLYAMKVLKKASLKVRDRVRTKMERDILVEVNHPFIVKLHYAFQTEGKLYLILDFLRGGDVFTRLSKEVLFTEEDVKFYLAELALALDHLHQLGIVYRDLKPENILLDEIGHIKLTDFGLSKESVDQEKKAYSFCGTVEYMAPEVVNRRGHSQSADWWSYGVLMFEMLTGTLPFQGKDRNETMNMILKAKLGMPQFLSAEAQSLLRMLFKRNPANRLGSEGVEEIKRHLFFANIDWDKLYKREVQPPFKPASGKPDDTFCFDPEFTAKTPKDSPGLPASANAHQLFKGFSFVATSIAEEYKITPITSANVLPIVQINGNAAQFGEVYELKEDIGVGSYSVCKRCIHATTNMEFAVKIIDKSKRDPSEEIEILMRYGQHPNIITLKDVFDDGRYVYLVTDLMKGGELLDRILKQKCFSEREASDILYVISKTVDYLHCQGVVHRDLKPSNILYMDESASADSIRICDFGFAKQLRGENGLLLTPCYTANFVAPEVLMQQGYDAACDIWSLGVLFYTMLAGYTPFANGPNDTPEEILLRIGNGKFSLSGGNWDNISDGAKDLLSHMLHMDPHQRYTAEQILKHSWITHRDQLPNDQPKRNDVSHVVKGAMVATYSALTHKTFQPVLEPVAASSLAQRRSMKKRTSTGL
Experiment [4] concerns the target T1, Serine/threonine-protein kinase TNNI3K (Homo sapiens) (UniProt Q59H18).
T1 sequence (whole entry): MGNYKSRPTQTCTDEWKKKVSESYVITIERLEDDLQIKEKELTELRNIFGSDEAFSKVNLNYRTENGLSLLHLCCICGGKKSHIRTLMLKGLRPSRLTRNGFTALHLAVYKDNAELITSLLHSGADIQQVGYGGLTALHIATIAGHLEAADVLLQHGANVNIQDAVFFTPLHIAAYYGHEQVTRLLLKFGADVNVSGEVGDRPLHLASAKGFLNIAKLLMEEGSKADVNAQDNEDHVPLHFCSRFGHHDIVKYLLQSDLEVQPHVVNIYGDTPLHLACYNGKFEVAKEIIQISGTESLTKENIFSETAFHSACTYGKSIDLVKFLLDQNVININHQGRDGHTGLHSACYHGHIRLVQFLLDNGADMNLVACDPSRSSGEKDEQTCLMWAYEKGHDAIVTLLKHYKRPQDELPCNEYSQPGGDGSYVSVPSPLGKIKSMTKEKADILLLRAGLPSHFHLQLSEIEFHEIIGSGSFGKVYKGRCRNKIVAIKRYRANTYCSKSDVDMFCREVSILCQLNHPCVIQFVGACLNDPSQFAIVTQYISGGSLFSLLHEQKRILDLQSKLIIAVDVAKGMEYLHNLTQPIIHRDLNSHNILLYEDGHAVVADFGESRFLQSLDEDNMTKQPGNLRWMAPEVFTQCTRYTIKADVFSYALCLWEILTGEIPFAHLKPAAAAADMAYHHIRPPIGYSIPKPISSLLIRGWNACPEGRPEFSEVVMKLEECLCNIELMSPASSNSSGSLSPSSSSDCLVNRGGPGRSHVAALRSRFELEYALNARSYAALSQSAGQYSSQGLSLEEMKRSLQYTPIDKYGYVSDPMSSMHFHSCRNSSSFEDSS
In words: Competitive binding affinity to […] (unknown origin) at 10 uM in presence of ATP relative to control.

Experiment [5] deals with T2, Ephrin type-A receptor 1 (Homo sapiens) (UniProt P21709).
T2 sequence (whole entry): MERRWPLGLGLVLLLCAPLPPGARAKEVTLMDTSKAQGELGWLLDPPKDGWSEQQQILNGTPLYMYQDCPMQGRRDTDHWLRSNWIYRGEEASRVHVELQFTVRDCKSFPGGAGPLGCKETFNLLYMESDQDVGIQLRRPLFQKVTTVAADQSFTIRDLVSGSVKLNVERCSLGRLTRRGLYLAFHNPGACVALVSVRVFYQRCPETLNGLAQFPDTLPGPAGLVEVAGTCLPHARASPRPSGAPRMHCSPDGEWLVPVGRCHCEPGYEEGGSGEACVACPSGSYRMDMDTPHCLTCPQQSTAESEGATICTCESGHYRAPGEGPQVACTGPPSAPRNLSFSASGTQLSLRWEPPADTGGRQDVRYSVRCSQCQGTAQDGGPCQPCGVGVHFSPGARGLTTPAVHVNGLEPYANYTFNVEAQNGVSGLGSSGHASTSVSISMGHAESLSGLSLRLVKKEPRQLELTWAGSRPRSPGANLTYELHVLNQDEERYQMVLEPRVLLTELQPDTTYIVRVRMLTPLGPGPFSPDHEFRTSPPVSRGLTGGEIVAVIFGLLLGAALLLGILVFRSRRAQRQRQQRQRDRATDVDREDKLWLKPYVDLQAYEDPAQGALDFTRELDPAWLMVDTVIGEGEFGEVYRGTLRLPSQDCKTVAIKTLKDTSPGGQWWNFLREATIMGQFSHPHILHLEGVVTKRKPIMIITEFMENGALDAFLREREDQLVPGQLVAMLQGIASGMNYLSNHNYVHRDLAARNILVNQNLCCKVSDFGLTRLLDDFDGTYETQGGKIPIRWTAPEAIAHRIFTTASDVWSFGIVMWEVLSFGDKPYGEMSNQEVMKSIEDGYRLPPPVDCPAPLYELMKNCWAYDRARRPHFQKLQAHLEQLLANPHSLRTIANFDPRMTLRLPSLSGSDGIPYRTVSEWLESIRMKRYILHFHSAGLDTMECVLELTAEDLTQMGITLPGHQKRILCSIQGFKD
The experiment can be described thus: Competitive binding affinity to EPHA1 (unknown origin) at 10 uM in presence of ATP relative to control. The method in brief:
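In vitro ATP-site competition binding assay, part of profiling against a diverse panel of 128 kinases. Each compound was tested at a single concentration of 10 µM. Kinome selectivity was summarized as S15 selectivity scores.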

In experiment [6] the target is Mitogen-activated protein kinase kinase kinase kinase 1 (Homo sapiens) (UniProt Q92918). The experiment can be described thus: Competitive binding affinity to MAP4K1 (unknown origin) at 10 uM in presence of ATP relative to control.
Sequence of Mitogen-activated protein kinase kinase kinase kinase 1 (Homo sapiens) (Q92918 whole entry, looked up): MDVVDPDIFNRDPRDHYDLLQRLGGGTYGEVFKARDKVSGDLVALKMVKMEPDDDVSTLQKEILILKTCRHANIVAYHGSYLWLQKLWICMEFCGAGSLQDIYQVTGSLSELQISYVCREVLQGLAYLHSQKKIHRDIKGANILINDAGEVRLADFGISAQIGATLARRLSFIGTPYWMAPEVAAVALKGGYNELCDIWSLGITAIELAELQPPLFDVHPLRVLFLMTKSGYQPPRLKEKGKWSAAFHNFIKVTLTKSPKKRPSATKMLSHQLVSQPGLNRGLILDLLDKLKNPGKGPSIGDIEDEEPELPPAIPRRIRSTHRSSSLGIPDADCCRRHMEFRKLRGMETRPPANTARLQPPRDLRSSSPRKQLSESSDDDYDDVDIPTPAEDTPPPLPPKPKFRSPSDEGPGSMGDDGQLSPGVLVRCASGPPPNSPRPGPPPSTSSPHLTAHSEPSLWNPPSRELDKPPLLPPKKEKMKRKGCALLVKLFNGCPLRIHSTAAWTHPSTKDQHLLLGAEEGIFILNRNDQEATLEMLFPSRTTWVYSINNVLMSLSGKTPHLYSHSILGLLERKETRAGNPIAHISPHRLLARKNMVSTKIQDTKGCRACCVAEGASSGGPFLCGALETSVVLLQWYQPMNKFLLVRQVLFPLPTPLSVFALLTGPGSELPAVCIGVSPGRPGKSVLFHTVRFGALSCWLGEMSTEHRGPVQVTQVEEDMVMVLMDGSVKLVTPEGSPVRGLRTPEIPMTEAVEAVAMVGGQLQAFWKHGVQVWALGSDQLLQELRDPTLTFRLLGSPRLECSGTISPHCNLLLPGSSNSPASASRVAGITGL
In experiment [7] the target is Serine/threonine-protein kinase pim-3 (Homo sapiens) (UniProt Q86V86). The experiment can be described thus: Competitive binding affinity to PIM3 (unknown origin) at 10 uM in presence of ATP relative to control.
For experiment [8], the target named is Protein kinase C theta type (Homo sapiens) (UniProt Q04759). The experiment can be described thus: Competitive binding affinity to PRKCQ (unknown origin) at 10 uM in presence of ATP relative to control.
Sequence of Protein kinase C theta type (Homo sapiens) (Q04759 whole entry, looked up): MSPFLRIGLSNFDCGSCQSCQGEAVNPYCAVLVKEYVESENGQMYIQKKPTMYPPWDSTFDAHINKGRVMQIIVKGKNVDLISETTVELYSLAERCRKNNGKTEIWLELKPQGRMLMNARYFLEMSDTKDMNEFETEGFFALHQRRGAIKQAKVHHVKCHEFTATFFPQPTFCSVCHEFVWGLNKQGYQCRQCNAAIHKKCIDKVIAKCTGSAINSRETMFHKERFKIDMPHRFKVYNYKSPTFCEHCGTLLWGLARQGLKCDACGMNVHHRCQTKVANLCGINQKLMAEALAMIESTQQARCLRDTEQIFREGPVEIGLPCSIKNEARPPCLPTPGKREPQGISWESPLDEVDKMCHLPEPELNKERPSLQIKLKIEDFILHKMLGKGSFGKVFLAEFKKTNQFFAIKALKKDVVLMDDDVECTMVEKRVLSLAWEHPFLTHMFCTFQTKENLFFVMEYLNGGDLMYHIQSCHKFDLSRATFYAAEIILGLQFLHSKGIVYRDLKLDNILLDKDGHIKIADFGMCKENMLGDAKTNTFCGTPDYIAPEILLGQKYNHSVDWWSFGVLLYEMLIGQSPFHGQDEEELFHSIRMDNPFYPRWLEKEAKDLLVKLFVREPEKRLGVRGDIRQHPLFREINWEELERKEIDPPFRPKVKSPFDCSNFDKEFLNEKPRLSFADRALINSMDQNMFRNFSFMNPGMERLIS
Experiment [9] has as its target Cyclin-dependent kinase 18 (Homo sapiens) (UniProt Q07002). In words: Competitive binding affinity to PCTK3 (unknown origin) at 10 uM in presence of ATP relative to control.

SMILES strings stand for the structures.

Sequence of Serine/threonine-protein kinase 33 (Homo sapiens) (Q9BYT3 whole entry, looked up): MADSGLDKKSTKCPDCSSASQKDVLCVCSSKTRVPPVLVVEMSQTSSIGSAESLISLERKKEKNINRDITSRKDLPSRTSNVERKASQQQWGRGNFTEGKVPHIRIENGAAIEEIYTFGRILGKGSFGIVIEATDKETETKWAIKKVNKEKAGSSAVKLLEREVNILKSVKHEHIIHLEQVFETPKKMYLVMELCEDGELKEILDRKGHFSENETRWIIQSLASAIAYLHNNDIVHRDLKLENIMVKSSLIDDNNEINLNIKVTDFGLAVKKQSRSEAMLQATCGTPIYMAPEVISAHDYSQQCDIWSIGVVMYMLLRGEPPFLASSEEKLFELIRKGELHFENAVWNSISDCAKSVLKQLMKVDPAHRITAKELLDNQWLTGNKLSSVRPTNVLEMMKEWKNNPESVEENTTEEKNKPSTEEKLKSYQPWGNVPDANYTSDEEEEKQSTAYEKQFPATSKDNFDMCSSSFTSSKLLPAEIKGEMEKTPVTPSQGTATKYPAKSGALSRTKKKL
Sequence of Cyclin-dependent kinase 18 (Homo sapiens) (Q07002 whole entry): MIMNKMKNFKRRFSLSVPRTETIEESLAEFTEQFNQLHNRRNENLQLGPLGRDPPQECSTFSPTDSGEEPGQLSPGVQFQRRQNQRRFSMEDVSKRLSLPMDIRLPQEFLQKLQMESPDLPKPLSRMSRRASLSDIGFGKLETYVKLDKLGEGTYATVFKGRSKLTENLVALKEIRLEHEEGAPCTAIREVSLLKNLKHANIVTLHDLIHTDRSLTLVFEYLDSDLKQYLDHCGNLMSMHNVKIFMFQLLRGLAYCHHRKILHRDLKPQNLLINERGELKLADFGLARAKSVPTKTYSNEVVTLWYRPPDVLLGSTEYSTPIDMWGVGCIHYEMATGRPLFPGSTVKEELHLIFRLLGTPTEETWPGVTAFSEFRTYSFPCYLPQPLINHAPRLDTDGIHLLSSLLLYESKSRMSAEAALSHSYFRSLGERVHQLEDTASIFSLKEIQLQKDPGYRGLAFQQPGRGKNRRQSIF

The term inhibition denotes the change of the read-out against control, counted positive when it falls. Regarding `O[C@H]1CC[C@H](Nc2nccc(-c3n[nH]c4ccccc34)n2)CC1`, the inhibition in [1] was 98%; in experiment [2] it was under 50%; in experiment [3], 79%; in experiment [4] it was under 50%; in experiment [5] it was under 50%; in experiment [6], 97%.

On to `O[C@H]1CC[C@H](Nc2nccc(-n3ccc4ccccc43)n2)CC1`, for which the inhibition in experiment [1], in experiment [2], in experiment [3], in experiment [4], in experiment [5] and in experiment [7] was under 50% each time. For the same compound, the inhibition in experiment [8], in experiment [6] and in experiment [9] was under 50% each time.

Take `O[C@H]1CC[C@H](Nc2nccc(-n3ncc4ccccc43)n2)CC1`: the inhibition in [1] was 78%; in [2] it was under 50%; in [3], under 50%; in experiment [4], under 50%; in experiment [5], under 50%; in experiment [7], 96%. In addition, the inhibition in experiment [8], in experiment [6] and in [9] was under 50% throughout.

Take `O[C@H]1CC[C@H](Nc2nccc(-n3nnc4ccccc43)n2)CC1`: the inhibition in experiment [1] was 75%; in experiment [2], 68%; in experiment [3], under 50%; in experiment [4], under 50%; in [5] it was under 50%; in experiment [7], 88%. Besides, the inhibition in [8], in [6] and in experiment [9] was under 50% each time.
